A selection: hits, their analogues and other compounds. The true share with any hit is near 3.9%.
CRFBP-R2 block: antagonists of CRF-BP/CRF-R2 complex, primary screen, cell-based, HEK293, calcium dye fluorescence, uHTS; CRF-induced calcium fluorescence; inhibition, % at 11.8 µM; 350,000 compounds, 0.59% hits; AID 588475, 2011;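 active = inhibition of the ligand-induced calcium signal above about 50% at the single tested concentration, limit read from the data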
CRFR2-BP ag: agonists of CRF-BP/CRF-R2 complex, primary screen, cell-based, HEK293, calcium dye fluorescence, uHTS | 350,000 compounds, 0.46% hits | activation, % at 13.2 µM | calcium dye fluorescence (FLIPR); percent of saturating CRF peptide response | AID 588473, 2011;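 active = activation of at least 50%, plus an integration ratio under a set limit after plate pattern correction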
ANO1 block: TMEM16A chloride channel inhibitors, primary screen, cell-based, HTS; Anoctamin-1 (Mus musculus), Q8BHY3; HEK293 TMEM16A/YFP iodide influx fluorescence, ionomycin; normalized B-score (activity score, 25-100; higher = stronger inhibition) at 10 µM; 310,000 compounds, 1.2% hits;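 active = ratio plate-corrected score three or more library SD toward inhibition, starting fluorescence score within five deviations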;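 also: score derived from kinetic fluorescence span divided by baseline fluorescence per well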
TMEM16A act: TMEM16A chloride channel activators or potentiators, primary screen, cell-based, HTS. 340,000 compounds, 0.3% hits. Anoctamin-1 (Mus musculus), Q8BHY3. B-score at 10 µM. HEK293 TMEM16A/YFP-H148Q/I152L, iodide quench fluorescence; hits give low values. AID 623877, 2012;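 active = fluorescence-ratio B-score plate-corrected deviation score at least 3 library SD below zero, with starting fluorescence score within 5 deviations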;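 also: channel opened by trigger with iodide after compound preincubation; score built on the fluorescence ratio of max minus min over baseline; more negative score means more quench and so TMEM16A activation or potentiation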
TAAR1 ag: human TAAR1 agonists, primary screen, Fluo-8 calcium fluorescence, CHO RD-HGA16 cells; vehicle wells 0%, saturating PEA agonist 100%; activation, % at 3 µM; 360,000 compounds, 0.99% hits; AID 624467, 2012;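 active = activation above the mean activation of all test compounds in the run plus 3 SD, cut at about 38% in these data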
Target sequence (Q96RJ0 whole entry, looked up): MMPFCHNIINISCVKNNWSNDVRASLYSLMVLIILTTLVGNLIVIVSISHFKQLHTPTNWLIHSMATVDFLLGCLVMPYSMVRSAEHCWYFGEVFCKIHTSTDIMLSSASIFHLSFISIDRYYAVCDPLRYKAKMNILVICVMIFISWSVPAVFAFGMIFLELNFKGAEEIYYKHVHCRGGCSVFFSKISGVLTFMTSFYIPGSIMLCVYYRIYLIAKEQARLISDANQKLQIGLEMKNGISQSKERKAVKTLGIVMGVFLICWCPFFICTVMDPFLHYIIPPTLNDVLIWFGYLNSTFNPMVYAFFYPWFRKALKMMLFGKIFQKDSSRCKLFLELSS
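test system = CHO RD-HGA16 cells carrying human TAAR1 plus Gα16 | schedule = 17-24 h seeding, 75 min 37 °C dye, 30 min RT | compound dosing = 3 µM single concentration | control set = DMSO and PEA EC100 | replicates = n 1 | signal = Fluo-8 fluorescence, 5 s baseline then 140 s kinetic read | measure = percent activation vs PEA EC100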
TAAR1 antagonist: human TAAR1 antagonists, primary screen, Fluo-8 calcium fluorescence, CHO RD-HGA16 cells. inhibition, % at 3 µM. 360,000 compounds, 1.5% hits. antagonist;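 active = inhibition above a per-plate cutoff, the mean inhibition of test compounds on that plate plus 3 SD, cut at about 49% in these data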
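test system = CHO RD-HGA16 cells bearing hTAAR1 | replication = singlicate | controls = DMSO-only wells and EC80 β-PEA-stimulated wells | reagent = EC80 β-phenethylamine stimulus | read-out basis = percent inhibition of PEA-evoked calcium signal, max/basal emission ratio | schedule = seeding 17-24 h prior, 75-min 37 °C, 30-min RT dye loading | signal = kinetic Fluo-8 calcium fluorescence measurement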
TAAR1 nonsel count: nonselective antagonists in TAAR1 counter-screen cells, counter-screen for hTAAR1 antagonist project, cell-based, fluorescence, calcium. shares compounds with TAAR1 antagonist. counterscreen cell line, antagonist mode. inhibition, % at 3 µM. 2,400 compounds, 77% hits. AID 651780, 2012; in the data active = inhibition above about 22%;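 also: CHO-Ga16 host cells stimulated with ATP at an EC80 level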
TAAR1 antag conf: human TAAR1 antagonists, retest of hits, confirmation, cell-based, fluorescence | AID 651785, 2012 | TAAR1-expressing cells, fluorescence antagonist read-out | inhibition, % at 3 µM | shares compounds with TAAR1 antagonist | 2,400 compounds, 40% hits; in the data active = inhibition above about 49%;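 also: CHO-Ga16 host cells challenged with agonist PEA near its EC80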
Ga16 nonsel ag: calcium activation in Ga16-expressing cells, counter-screen for TAAR1 antagonist project, cell-based, fluorescence | AID 651953, 2012 | 2,400 compounds, 18% hits | activation, % at 3 µM | shares compounds with TAAR1 antagonist | agonist counterscreen; in the data active = activation above about 12%
TAAR1 ag count: TAAR1 activation by candidate antagonists – cell-based, fluorescence, counter-screen for TAAR1 antagonist project; shares compounds with TAAR1 antagonist; hTAAR1 cell line, agonist mode; activation, % at 3 µM; 2,400 compounds, 2% hits; AID 651955, 2012; in the data active = activation above about 37%;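 also: CHO cells stably expressing TAAR1 with calcium dye readout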
Each line names hits and unclear results; the compound was inactive in the other large screens (follow-up assays come after a bar, where shown).

O=C(COC(=O)c1cc(=O)c2ccccc2o1)Nc1c(F)c(F)c(F)c(F)c1F	none (no result: ANO1 block)
N#C/C(=C\c1ccc([N+](=O)[O-])o1)c1nc2ccccc2[nH]1	CRFR2-BP ag 66, TAAR1 antagonist 66 (no result: TMEM16A act) | TAAR1 nonsel count 49 | TAAR1 antag conf 61 | Ga16 nonsel ag 20 | TAAR1 ag count inactive
O=C(NCc1ccc(Cl)cc1)c1cccc(NC(=O)c2ccccc2)c1	none
N#C/C(=C\c1ccc(-c2ccc(C(=O)O)cc2)o1)C(=O)Nc1ccc(F)cc1	TAAR1 antagonist 70 | TAAR1 nonsel count 33 | TAAR1 antag conf inactive | Ga16 nonsel ag 17 | TAAR1 ag count inactive
COc1ccc(CNC(=O)CN(Cc2ccc(C)cc2)S(=O)(=O)c2ccc(Cl)cc2)cc1	TAAR1 antagonist 59.2 | TAAR1 nonsel count 38.2 | TAAR1 antag conf inactive | Ga16 nonsel ag inactive | TAAR1 ag count inactive
Nc1c(C(=O)N2CCOCC2)sc2nc3c(cc12)CCCC3	none
CCN(Cc1ccccc1)C(=O)c1nn(-c2ccc(OC)cc2)c(=O)c2c1c1ccccc1n2C	TAAR1 antagonist 84.8 | TAAR1 nonsel count 33.9 | TAAR1 antag conf inactive | Ga16 nonsel ag inactive | TAAR1 ag count inactive
CN1C[C@@H]2[C@@H]3C(=O)N(C)C(=O)[C@@H]3[C@](C)(C1=O)N2C(=O)c1ccc(C(C)(C)C)cc1	none (no result: ANO1 block)
O=C(COc1ccccc1Cl)Nc1ccc(N2CCN(C(=O)c3ccccc3)CC2)cc1	TAAR1 antagonist 68.9 | TAAR1 nonsel count 45.6 | TAAR1 antag conf 54.1 | Ga16 nonsel ag 15.1 | TAAR1 ag count inactive
Cc1ccc(OCC(=O)N/N=C\c2ccc(C)o2)c([N+](=O)[O-])c1	none (no result: ANO1 block)
O=C(NCCN1CCC(n2c(=O)[nH]c3ccccc32)CC1)c1ccncc1	none (no result: CRFBP-R2 block, CRFR2-BP ag, ANO1 block, TMEM16A act)
CN(C)S(=O)(=O)c1ccc(C(=O)OCc2nnc(-c3ccccc3)o2)cc1	none
CCNc1nc(OC)nc(N(OC)S(=O)(=O)c2ccc(C)cc2)n1	none
Nc1ccc(C(=O)NN2C(=O)[C@H](Cl)C2c2ccc(Cl)cc2)cc1 (stereo partly specified)	none (no result: ANO1 block)
CC(/C=C(\NC(=O)c1ccccc1)C(=O)N=Nc1c(O)[nH]c2ccc(C)cc12)=C\c1ccccc1	TAAR1 antagonist 65 | TAAR1 nonsel count inactive | TAAR1 antag conf inactive | Ga16 nonsel ag inactive | TAAR1 ag count inactive
Oc1cc(O)cc(C=Cc2ccc(O)c(O)c2)c1	none (no result: CRFBP-R2 block, CRFR2-BP ag, ANO1 block, TMEM16A act)
Cc1ccc(S(=O)(=O)N(Cc2ccccc2)c2ccccc2C(=O)Nc2ccccc2C(=O)NCc2ccco2)cc1	none
CNc1ncnc2c1ncn2[C@H]1CN(CCc2ccccc2)C[C@@H](CO)O1	none (no result: CRFBP-R2 block, CRFR2-BP ag, ANO1 block, TMEM16A act)
Cc1sc2nc(C3CC3)nc(SCC(=O)N3CCc4ccccc4C3)c2c1C	none
COc1cc(NC(=O)C2CC(c3c(F)cccc3Cl)=NO2)cc(OC)c1OC (stereo unspecified)	TAAR1 antagonist 61.9 | TAAR1 nonsel count 35.0 | TAAR1 antag conf inactive | Ga16 nonsel ag 12.8 | TAAR1 ag count inactive

High-throughput results deposited in PubChem by several laboratories.
